Reference: ChEMBL document CHEMBL3352033, “Jatrophanes from Euphorbia squamosa as potent inhibitors of Candida albicans multidrug transporters” (J Nat Prod, 2014)
Activity calls are given as the source filed them. The rule behind the calls is not given here.

Assays:
Candida albicans [1] = test: Inhibition of Candida albicans CaCdr1p-mediated drug efflux overexpressed in Saccharomyces cerevisiae assessed as nile red accumulation after 30 mins by flow cytometry
Method in brief: (§1)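 Host is S. cerevisiae AD1-8u− deleted for its own multidrug transporters, carrying the C. albicans transporter ORF integrated at the PDR5 locus (AD-CDR1 or AD-MDR1). Cells are grown in YEPD at 30 °C from OD600 0.1 to 0.25, then resuspended as a 5% suspension in YEPD diluted 1:2 with water. NR is 7 μM final with inhibitor at 70 μM, 30 min at 30 °C. Read-out is flow cytometry of 10 000 cells. Three independent experiments.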

Saccharomyces cerevisiae [2] = test: Toxicity against Saccharomyces cerevisiae AD1-8u(-); assay type: organism-based
Method in brief: (§2)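 Yeast cells (10^4) seeded with inhibitor 0.15−80 μM or none, grown 48 h at 30 °C in YEPD; optical density measured. Growth without inhibitor set as 100%, and the concentration giving 50% growth taken as IC50. Means ± SD of three independent experiments, duplicate samples.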

Saccharomyces cerevisiae [3] = test: Toxicity against Saccharomyces cerevisiae AD1-8u(-) overexpressing CaCdr1p; assay type: organism-based; method in brief: as §2
Saccharomyces cerevisiae [4] = test: Toxicity against Saccharomyces cerevisiae AD1-8u(-) overexpressing CaMdr1p; assay type: organism-based; method in brief: as §2
Saccharomyces cerevisiae [5] = test: Resistance index, ratio of IC50 for Saccharomyces cerevisiae AD1-8u(-) overexpressing CaCdr1p to IC50 for Saccharomyces cerevisiae AD1-8u(-); assay type: functional
Method in brief: (§3)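 RI computed as the IC50 for the AD-CDR1 or AD-MDR1 strain divided by that for control strain AD1-8u−. Each IC50 comes from optical density after 48 h growth at 30 °C of 10^4 cells with inhibitor at 0.15−80 μM, 50% growth versus untreated. Means ± SD of three independent experiments.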

Saccharomyces cerevisiae [6] = test: Resistance index, ratio of IC50 for Saccharomyces cerevisiae AD1-8u(-) overexpressing CaMdr1p to IC50 for Saccharomyces cerevisiae AD1-8u(-); assay type: functional; method in brief: as §3
Saccharomyces cerevisiae [7] = test: Growth inhibition of Saccharomyces cerevisiae AD1-8u(-) assessed as FIC of fluconazole by checkerboard method; assay type: functional
Method in brief: (§4)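 Checkerboard per CLSI: yeast cells (10^4) in 96-well format with fluconazole 0.15−800 μM crossed with inhibitor 0.15−80 μM, grown 48 h at 30 °C in YEPD; growth read by optical density. FIC for FLC = IC50 of FLC in combination/IC50 alone; FIC for inhibitor likewise; FICI from both. Means ± SD of three independent experiments.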

Saccharomyces cerevisiae [8] = test: Growth inhibition of Saccharomyces cerevisiae AD1-8u(-) overexpressing CaCdr1p assessed as FIC of fluconazole by checkerboard method; assay type: functional; method in brief: as §4
Saccharomyces cerevisiae [9] = test: Growth inhibition of Saccharomyces cerevisiae AD1-8u(-) overexpressing CaMdr1p assessed as FIC of fluconazole by checkerboard method; assay type: functional; method in brief: as §4
Saccharomyces cerevisiae [10] = test: Growth inhibition of Saccharomyces cerevisiae AD1-8u(-) assessed as FIC of compound by checkerboard method; assay type: functional; method in brief: as §4
Saccharomyces cerevisiae [11] = test: Growth inhibition of Saccharomyces cerevisiae AD1-8u(-) overexpressing CaCdr1p assessed as FIC of compound by checkerboard method; assay type: functional; method in brief: as §4
Saccharomyces cerevisiae [12] = test: Growth inhibition of Saccharomyces cerevisiae AD1-8u(-) overexpressing CaMdr1p assessed as FIC of compound by checkerboard method; assay type: functional; method in brief: as §4
Saccharomyces cerevisiae [13] = test: Growth inhibition of Saccharomyces cerevisiae AD1-8u(-) assessed as FIC index by checkerboard method; assay type: functional; method in brief: as §4
Saccharomyces cerevisiae [14] = test: Growth inhibition of Saccharomyces cerevisiae AD1-8u(-) overexpressing CaCdr1p assessed as FIC index by checkerboard method; assay type: functional; method in brief: as §4
Saccharomyces cerevisiae [15] = test: Growth inhibition of Saccharomyces cerevisiae AD1-8u(-) overexpressing CaMdr1p assessed as FIC index by checkerboard method; assay type: functional; method in brief: as §4
Candida albicans [16] = test: Inhibition of Candida albicans CaMdr1p-mediated drug efflux overexpressed in Saccharomyces cerevisiae assessed as nile red accumulation after 30 mins by flow cytometry; method in brief: as §1

CC(=O)O[C@@H]1[C@@H](OC(C)=O)C(C)(C)/C=C/[C@H](C)[C@@H](OC(C)=O)[C@@]2(OC(C)=O)C[C@@H](C)[C@H](OC(=O)c3ccccc3)/C2=C\[C@](C)(O)[C@@H]1O
inhibition (Candida albicans [1]): inactive

C=C1[C@H](OC(C)=O)[C@@H](OC(C)=O)[C@@H](OC(C)=O)C(C)(C)/C=C/[C@H](C)C(=O)[C@@]2(OC(C)=O)C[C@H](C)[C@H](OC(C)=O)[C@@H]2[C@H]1OC(=O)c1ccccc1
inhibition (Candida albicans [1]): inactive

CC(=O)O[C@@H]1[C@@H](O)[C@@H](OC(C)=O)/C(C)=C/[C@H]2[C@@H](OC(=O)c3ccccc3)[C@H](C)C[C@]2(OC(C)=O)[C@H](OC(C)=O)[C@@H](C)/C=C/C1(C)C
inhibition (Candida albicans [1]): Active | IC50 (Saccharomyces cerevisiae [2]): 2.3 µM | IC50 (Saccharomyces cerevisiae [3]): 3.7 µM | IC50 (Saccharomyces cerevisiae [4]): 3.5 µM | Ratio IC50 (Saccharomyces cerevisiae [5]): 1.6 | Ratio IC50 (Saccharomyces cerevisiae [6]): 1.5 | FIC50 (Saccharomyces cerevisiae [7]): 1.2 | FIC50 (Saccharomyces cerevisiae [8]): 0.08 | FIC50 (Saccharomyces cerevisiae [9]): 1 | FIC50 (Saccharomyces cerevisiae [10]): 0.07 | FIC50 (Saccharomyces cerevisiae [11]): 0.34 | FIC50 (Saccharomyces cerevisiae [12]): 0.36 | fractional inhibitory concentration index (FICI) (Saccharomyces cerevisiae [13]): 1.27 | fractional inhibitory concentration index (FICI) (Saccharomyces cerevisiae [14]): 0.42 | fractional inhibitory concentration index (FICI) (Saccharomyces cerevisiae [15]): 1.36

CC(=O)O[C@@H]1[C@H](C)/C=C/C(C)(C)C(=O)C[C@@H](OC(=O)c2ccccc2)/C(C)=C/[C@H]2[C@@H](OC(=O)c3ccccc3)[C@H](C)C[C@]12OC(C)=O
inhibition (Candida albicans [1]): inactive

CC(=O)O[C@@H]1[C@@H](OC(C)=O)C(C)(C)/C=C/[C@H](C)C(=O)[C@@]2(OC(C)=O)C[C@@H](C)[C@H](OC(=O)c3ccccc3)/C2=C/[C@](C)(O)[C@@H]1OC(C)=O
inhibition (Candida albicans [1]): 88% | inhibition (Candida albicans [16]): Active | IC50 (Saccharomyces cerevisiae [2]): 2.3 µM | IC50 (Saccharomyces cerevisiae [3]): 26.7 µM | IC50 (Saccharomyces cerevisiae [4]): 28.3 µM | Ratio IC50 (Saccharomyces cerevisiae [5]): 11.6 | Ratio IC50 (Saccharomyces cerevisiae [6]): 12.3 | FIC50 (Saccharomyces cerevisiae [7]): 1.2 | FIC50 (Saccharomyces cerevisiae [8]): 0.02 | FIC50 (Saccharomyces cerevisiae [9]): 0.5 | FIC50 (Saccharomyces cerevisiae [10]): 0.07 | FIC50 (Saccharomyces cerevisiae [11]): 0.01 | FIC50 (Saccharomyces cerevisiae [12]): 0.02 | fractional inhibitory concentration index (FICI) (Saccharomyces cerevisiae [13]): 1.27 | fractional inhibitory concentration index (FICI) (Saccharomyces cerevisiae [14]): 0.03 | fractional inhibitory concentration index (FICI) (Saccharomyces cerevisiae [15]): 0.52

C=C1CC(OC(C)=O)C(=O)C(C)(C)/C=C/[C@H](C)[C@@H](OC(C)=O)[C@@]2(OC(C)=O)C[C@@H](C)[C@H](OC(=O)c3ccccc3)[C@@H]2[C@H]1OC(C)=O (some centres not stated)
inhibition (Candida albicans [1]): Active | IC50 (Saccharomyces cerevisiae [2]): 2.3 µM | IC50 (Saccharomyces cerevisiae [3]): 31.7 µM | IC50 (Saccharomyces cerevisiae [4]): 25 µM | Ratio IC50 (Saccharomyces cerevisiae [5]): 13.8 | Ratio IC50 (Saccharomyces cerevisiae [6]): 10.9 | FIC50 (Saccharomyces cerevisiae [7]): 1.2 | FIC50 (Saccharomyces cerevisiae [8]): 0.04 | FIC50 (Saccharomyces cerevisiae [9]): 1 | FIC50 (Saccharomyces cerevisiae [10]): 0.07 | FIC50 (Saccharomyces cerevisiae [11]): 0.02 | FIC50 (Saccharomyces cerevisiae [12]): 0.02 | fractional inhibitory concentration index (FICI) (Saccharomyces cerevisiae [13]): 1.27 | fractional inhibitory concentration index (FICI) (Saccharomyces cerevisiae [14]): 0.06 | fractional inhibitory concentration index (FICI) (Saccharomyces cerevisiae [15]): 1.02

C=C1[C@H](OC(=O)c2ccccc2)[C@H]2[C@@H](OC(C)=O)[C@@H](C)C[C@]2(OC(C)=O)C(=O)[C@@H](C)/C=C/C(C)(C)C(=O)[C@H](OC(C)=O)[C@H]1OC(C)=O
inhibition (Candida albicans [1]): inactive

C=C1CCC(=O)C(C)(C)/C=C/[C@H](C)C(=O)[C@@]2(OC(C)=O)C[C@H](C)[C@H](OC(=O)c3ccccc3)[C@@H]2[C@H]1OC(C)=O
inhibition (Candida albicans [1]): Active | inhibition (Candida albicans [16]): Active
